# “And” between values parts separate entries of the source, which are not always exact repeats. Identical values can stand only once. The source made the active and inactive calls.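 Rule for the calls: active = compounds halving thioesterase enzyme activity at 20 µM or lower; inactive = the rest.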
# Target: Fatty acid synthase (Homo sapiens) (UniProt P49327)
# Assay: inhibition of FAS-TE enzyme activity – biochemical, kinetic fluorescence, OMFH substrate, round 2, powder samples, SAR follow-up (AID 652286)
# Settings: recombinant FAS-TE, OMFH fluorogenic substrate
# Method in brief: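 Assay system: FAS thioesterase domain enzyme; Input: 0.9 µM FAS-TE; Buffer or medium: 100 mM Tris-HCl pH 7.5, 50 mM NaCl, 500 mM sarcosine, TCEP, Brij35; Timing: 10-min read interval, room temperature; Technique: kinetic fluorescence intensity, excitation 480 nm, emission 540 nm.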
# Fatty acid synthase (Homo sapiens), sequence (P49327 whole entry, looked up): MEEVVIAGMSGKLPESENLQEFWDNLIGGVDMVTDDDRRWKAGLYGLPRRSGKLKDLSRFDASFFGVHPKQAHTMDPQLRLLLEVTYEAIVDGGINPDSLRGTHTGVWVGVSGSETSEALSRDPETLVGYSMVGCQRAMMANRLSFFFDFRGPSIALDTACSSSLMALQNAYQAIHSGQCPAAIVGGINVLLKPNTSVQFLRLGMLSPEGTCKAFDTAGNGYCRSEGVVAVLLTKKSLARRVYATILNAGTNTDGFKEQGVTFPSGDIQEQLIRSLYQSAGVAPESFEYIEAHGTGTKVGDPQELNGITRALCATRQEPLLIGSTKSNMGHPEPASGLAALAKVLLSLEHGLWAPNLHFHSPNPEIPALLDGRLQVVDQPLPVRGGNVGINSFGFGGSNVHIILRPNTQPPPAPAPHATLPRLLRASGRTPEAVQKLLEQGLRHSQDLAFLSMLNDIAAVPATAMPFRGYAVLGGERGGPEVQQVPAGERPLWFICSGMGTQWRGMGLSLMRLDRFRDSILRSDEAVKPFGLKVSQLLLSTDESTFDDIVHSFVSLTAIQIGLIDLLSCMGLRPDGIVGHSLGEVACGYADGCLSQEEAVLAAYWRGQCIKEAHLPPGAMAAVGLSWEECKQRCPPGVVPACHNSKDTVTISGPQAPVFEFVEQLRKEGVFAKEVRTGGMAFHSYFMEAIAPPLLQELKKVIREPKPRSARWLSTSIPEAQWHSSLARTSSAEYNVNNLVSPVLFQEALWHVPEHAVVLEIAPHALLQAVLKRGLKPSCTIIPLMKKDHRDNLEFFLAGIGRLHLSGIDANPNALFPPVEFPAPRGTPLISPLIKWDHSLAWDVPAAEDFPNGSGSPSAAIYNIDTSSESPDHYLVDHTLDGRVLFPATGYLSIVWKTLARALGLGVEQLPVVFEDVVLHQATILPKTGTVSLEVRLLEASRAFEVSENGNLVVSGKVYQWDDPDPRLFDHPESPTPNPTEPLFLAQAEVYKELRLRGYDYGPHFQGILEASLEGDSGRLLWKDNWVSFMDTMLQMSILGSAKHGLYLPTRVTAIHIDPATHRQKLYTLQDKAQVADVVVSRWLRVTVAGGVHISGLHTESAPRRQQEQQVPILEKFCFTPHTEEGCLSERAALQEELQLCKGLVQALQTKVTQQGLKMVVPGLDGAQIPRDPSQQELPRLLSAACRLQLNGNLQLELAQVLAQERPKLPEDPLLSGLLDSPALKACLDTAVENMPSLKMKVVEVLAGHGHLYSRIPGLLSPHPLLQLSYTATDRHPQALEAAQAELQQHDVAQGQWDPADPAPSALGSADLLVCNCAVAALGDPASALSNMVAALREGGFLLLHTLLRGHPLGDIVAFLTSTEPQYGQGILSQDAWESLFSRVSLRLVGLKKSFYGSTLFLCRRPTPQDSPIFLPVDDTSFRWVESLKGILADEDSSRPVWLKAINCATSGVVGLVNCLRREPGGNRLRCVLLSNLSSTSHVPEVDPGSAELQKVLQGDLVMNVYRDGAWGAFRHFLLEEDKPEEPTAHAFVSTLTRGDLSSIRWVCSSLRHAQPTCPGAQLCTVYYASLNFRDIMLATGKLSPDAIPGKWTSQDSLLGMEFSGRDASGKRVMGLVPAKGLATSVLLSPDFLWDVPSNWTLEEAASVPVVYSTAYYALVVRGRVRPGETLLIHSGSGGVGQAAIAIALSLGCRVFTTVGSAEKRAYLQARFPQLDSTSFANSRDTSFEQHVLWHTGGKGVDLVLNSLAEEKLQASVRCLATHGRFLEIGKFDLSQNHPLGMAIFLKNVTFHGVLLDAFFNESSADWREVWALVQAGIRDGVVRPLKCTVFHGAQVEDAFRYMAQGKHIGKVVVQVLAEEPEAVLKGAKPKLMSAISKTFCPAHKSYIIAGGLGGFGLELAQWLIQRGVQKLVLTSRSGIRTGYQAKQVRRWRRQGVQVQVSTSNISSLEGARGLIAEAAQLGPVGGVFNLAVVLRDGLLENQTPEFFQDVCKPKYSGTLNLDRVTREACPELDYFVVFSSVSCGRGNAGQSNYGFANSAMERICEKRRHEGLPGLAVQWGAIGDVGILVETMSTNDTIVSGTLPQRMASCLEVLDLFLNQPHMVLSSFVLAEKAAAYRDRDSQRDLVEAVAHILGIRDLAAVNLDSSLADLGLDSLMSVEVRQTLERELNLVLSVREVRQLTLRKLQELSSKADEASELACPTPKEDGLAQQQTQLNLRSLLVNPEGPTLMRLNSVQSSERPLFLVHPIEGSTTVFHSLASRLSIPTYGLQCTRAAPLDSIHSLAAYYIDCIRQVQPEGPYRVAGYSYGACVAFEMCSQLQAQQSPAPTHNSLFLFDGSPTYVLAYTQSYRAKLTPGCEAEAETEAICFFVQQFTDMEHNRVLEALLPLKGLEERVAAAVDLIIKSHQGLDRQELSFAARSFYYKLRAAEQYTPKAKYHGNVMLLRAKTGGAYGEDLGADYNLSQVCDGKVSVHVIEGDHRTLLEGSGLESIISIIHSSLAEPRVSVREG
row,SMILES,IC50
1,CCCCCCC(=O)Nc1nc(-c2ccc(S(=O)(=O)N3CCC(C)CC3)cc2)cs1,5850 nM
2,CCC(CC)C(=O)Nc1nc(-c2ccc(S(=O)(=O)N3CCCC3)cc2)cs1,254 nM
3,CCCCCCC(=O)Nc1nc(-c2ccc(S(=O)(=O)N3CCCC3)cc2)cs1,874 nM
4,CCCCC(=O)Nc1nc(-c2ccc(S(=O)(=O)N3CCCCC3C)cc2)cs1 (stereo not drawn),358 nM
5,CCC(C)C(=O)Nc1nc(-c2ccc(S(=O)(=O)N3CCCCC3C)cc2)cs1 (stereo not drawn),278 nM
6,CC1CCN(S(=O)(=O)c2ccc(-c3csc(NC(=O)C(C)C)n3)cc2)CC1,489 nM
7,CCC(C)C(=O)Nc1nc(-c2ccc(S(=O)(=O)N(CC)CC)cc2)cs1 (stereo not drawn),1060 nM and 152 nM
8,Cn1c(SCC(=O)Nc2ncc(C(F)(F)F)cc2Cl)nnc1-c1ccc(Cl)cc1,682 nM
9,CN(Cc1ccc(C(C)(C)C)cc1)C(=O)Cc1ccc(S(=O)(=O)N2CCOCC2)s1,365 nM
10,CCCCCC(=O)Nc1nc(-c2ccc(S(=O)(=O)N3CCC(C)CC3)cc2)cs1,762 nM
11,CCC(C)C(=O)Nc1nc(-c2ccc(S(=O)(=O)N3CCCC3)cc2)cs1 (stereo not drawn),141 nM
12,CCCCC(=O)Nc1nc(-c2ccc(S(=O)(=O)N3CCOCC3)cc2)cs1,201 nM
13,CCC(CC)C(=O)Nc1nc(-c2ccc(S(=O)(=O)N3CCC(C)CC3)cc2)cs1,1820 nM
14,CCCCCCCCCCC[C@H](C[C@@H]1OC(=O)[C@H]1CCCCCC)OC(=O)[C@@H](NC=O)C(C)C,122 nM
15,CCCCCC(=O)Nc1nc(-c2ccc(S(=O)(=O)N(CC)CC)cc2)cs1,190 nM
16,CC(C)CC(=O)Nc1nc(-c2ccc(S(=O)(=O)N3CCCC3)cc2)cs1,1640 nM
17,CCC(C)C(=O)Nc1nc(-c2ccc(S(=O)(=O)N3CCC(C)CC3)cc2)cs1 (stereo not drawn),405 nM
18,CCC(CC)C(=O)Nc1nc(-c2ccc(S(=O)(=O)N(CC)CC)cc2)cs1,343 nM
19,CCCCCC(=O)Nc1nc(-c2ccc(S(=O)(=O)N3CCCCC3C)cc2)cs1 (stereo not drawn),552 nM
20,CCCCCCC(=O)Nc1nc(-c2ccc(S(=O)(=O)N(CC)CC)cc2)cs1,1400 nM
21,CC(C)CC(=O)Nc1nc(-c2ccc(S(=O)(=O)N3CCC(C)CC3)cc2)cs1,inactive
22,CCCCCCC(=O)Nc1nc(-c2ccc(S(=O)(=O)N3CCCCC3C)cc2)cs1 (stereo not drawn),4430 nM
23,CCCCCC(=O)Nc1nc(-c2ccc(S(=O)(=O)N3CCCC3)cc2)cs1,137 nM

# Source: PubChem BioAssay AID652286 (Sanford-Burnham Center for Chemical Genomics, 2013)
